From ChEMBL document CHEMBL4346684, “Synthesis and structure-bactericidal activity relationships of non-ketolides: 9-Oxime clarithromycin 11,12-cyclic carbonate featured with three-to eight-atom-length spacers at 3-OH” (Eur J Med Chem, 2019)
In brackets after ≈: the same amount, converted by molar mass.

Columns and labels:
Format in all cases: functional
[1] = system: Streptococcus pneumoniae; assay: Antimicrobial activity against erythromycin-susceptible Streptococcus pneumoniae ATCC 49619 incubated in CAMHB medium for 20 to 24 hrs by two-fold microbroth dilution method
[2] = system: Streptococcus pneumoniae; assay: Antimicrobial activity against mef-encoded erythromycin resistant Streptococcus pneumoniae PU09 incubated in CAMHB medium for 20 to 24 hrs by two-fold microbroth dilution method
[3] = system: Streptococcus pneumoniae; assay: Antimicrobial activity against constitutively erythromycin resistant Streptococcus pneumoniae PU27 expressing c-erm incubated in CAMHB medium for 20 to 24 hrs by two-fold microbroth dilution method
Outline: (§1)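 Purified fresh Streptococcus isolate at about 5×10^5 CFU/ml final in CAMHB with 5% horse serum, 35 °C for 20–24 h. […] Each run included ATCC strains and reference antibiotics as QC, plus an antibiotic-free growth control.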

[4] = system: Streptococcus pyogenes; assay: Antimicrobial activity against constitutively erythromycin resistant Streptococcus pyogenes A2 expressing c-erm incubated in CAMHB medium for 20 to 24 hrs by two-fold microbroth dilution method; outline: as §1
[5] = system: Streptococcus pyogenes; assay: Antimicrobial activity against erythromycin-susceptible Streptococcus pyogenes A3 incubated in CAMHB medium for 20 to 24 hrs by two-fold microbroth dilution method
[6] = system: Staphylococcus aureus; assay: Antimicrobial activity against erythromycin-susceptible Staphylococcus aureus ATCC 29213 incubated in CAMHB medium for 20 hrs by two-fold microbroth dilution method; conditions: ATCC 29213, 20 h
Outline: (§2)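 Clinical isolates and ATCC strains, purified by plate activation and used fresh; inoculum about 5×10^5 CFU/ml final. Grown in CAMHB at 35 °C for 20 h.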

[7] = system: Staphylococcus aureus; assay: Antimicrobial activity against inducibly erythromycin-resistant Staphylococcus aureus PU32 expressing i-ermA incubated in CAMHB medium for 20 hrs by two-fold microbroth dilution method; conditions: PU32, 20 h
Outline: (§3)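 Purified fresh Staphylococcus isolate at about 5×10^5 CFU/ml final in CAMHB, 35 °C for 20 h. […] Each run included ATCC strains and reference antibiotics as QC, plus an antibiotic-free growth control.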

[8] = system: Staphylococcus aureus; assay: Antimicrobial activity against constitutively erythromycin resistant Staphylococcus aureus PU20 expressing c-ermC incubated in CAMHB medium for 20 hrs by two-fold microbroth dilution method; conditions: PU20, 20 h; outline: as §3
[9] = system: Staphylococcus aureus; assay: Antimicrobial activity against inducibly erythromycin resistant Staphylococcus aureus PU64 expressing i-ermA incubated in CAMHB medium for 20 hrs by two-fold microbroth dilution method; conditions: PU64, 20 h; outline: as §3
[10] = system: Staphylococcus epidermidis; assay: Antimicrobial activity against Staphylococcus epidermidis E1 incubated in CAMHB medium for 20 hrs by two-fold microbroth dilution method; conditions: E1, 20 h; outline: as §2
[11] = system: Streptococcus pneumoniae; assay: Bactericidal activity against erythromycin-susceptible Streptococcus pneumoniae ATCC 49619 assessed as reduction in colony formation incubated in CAMHB medium for 20 to 24 hrs followed by 24 hrs subculturing in the medium without test compound
[12] = system: Streptococcus pneumoniae; assay: Ratio of MBC to MIC for erythromycin-susceptible Streptococcus pneumoniae ATCC 49619
[13] = system: Streptococcus pneumoniae; assay: Bactericidal activity against mef-encoded erythromycin resistant Streptococcus pneumoniae PU09 assessed as reduction in colony formation incubated in CAMHB medium for 20 to 24 hrs followed by 24 hrs subculturing in the medium without test compound
[14] = system: Streptococcus pneumoniae; assay: Ratio of MBC to MIC for mef-encoded erythromycin resistant Streptococcus pneumoniae PU09
[15] = system: Streptococcus pyogenes; assay: Antimicrobial activity against inducibly erythromycin resistant Streptococcus pyogenes 01-968 expressing i-ermA incubated in CAMHB medium for 20 to 24 hrs by two-fold microbroth dilution method
[16] = system: Streptococcus pyogenes; assay: Bactericidal activity against inducibly erythromycin resistant Streptococcus pyogenes 01-968 expressing i-ermA assessed as reduction in colony formation incubated in CAMHB medium for 20 to 24 hrs followed by 24 hrs subculturing in the medium without test compound
[17] = system: Streptococcus pyogenes; assay: Ratio of MBC to MIC for inducibly erythromycin resistant Streptococcus pyogenes 01-968 expressing i-ermA
[18] = system: Staphylococcus aureus; assay: Antimicrobial activity against constitutively erythromycin resistant and methicillin resistant Staphylococcus aureus PU20 expressing c-ermC incubated in CAMHB medium for 20 hrs by two-fold microbroth dilution method; conditions: PU20, 20 h
Outline: (§4)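 Purified fresh Staphylococcus isolate at about 5×10^5 CFU/ml final in CAMHB, 35 °C for 20 h. Each run included ATCC strains and reference antibiotics as QC, plus an antibiotic-free growth control.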

[19] = system: Staphylococcus aureus; assay: Antimicrobial activity against inducibly erythromycin-resistant and methicillin resistant Staphylococcus aureus PU32 expressing i-ermA incubated in CAMHB medium for 20 hrs by two-fold microbroth dilution method; conditions: PU32, 20 h; outline: as §4
[20] = system: Staphylococcus aureus; assay: Bactericidal activity against inducibly erythromycin-resistant and methicillin resistant Staphylococcus aureus PU32 expressing i-ermA assessed as reduction in colony formation incubated in CAMHB medium for 20 hrs followed by 24 hrs subculturing in the medium without test compound
[21] = system: Staphylococcus aureus; assay: Ratio of MBC to MIC for inducibly erythromycin-resistant and methicillin resistant Staphylococcus aureus PU32 expressing i-ermA
[22] = system: Haemophilus influenzae; assay: Antimicrobial activity against azithromycin-susceptible Haemophilus influenzae ATCC 49247 incubated in HTM broth medium for 20 to 24 hrs by two-fold microbroth dilution method

Compound	MIC [1] [µg/mL]	MIC [2] [µg/mL]	MIC [3] [µg/mL]	MIC [4] [µg/mL]	MIC [5] [µg/mL]	MIC [6] [µg/mL]	MIC [7] [µg/mL]	MIC [8] [µg/mL]	MIC [9] [µg/mL]	MIC [10] [µg/mL]	further results
C=CCO/N=C1\[C@H](C)C[C@@](C)(OC)[C@H](O[C@@H]2O[C@H](C)C[C@H](N(C)C)[C@H]2O)[C@@H](C)[C@H](OCC#Cc2ccc(N)cn2)[C@@H](C)C(=O)O[C@H](CC)[C@@]2(C)OC(=O)O[C@@H]2[C@H]1C	4 (≈ 4.99 µM)	8 (≈ 9.99 µM)	64 (≈ 79.9 µM)	128 (≈ 160 µM)	4 (≈ 4.99 µM)	64 (≈ 79.9 µM)	128 (≈ 160 µM)	> 256	> 256	> 256	–
CC[C@H]1OC(=O)[C@H](C)[C@@H](O[C@H]2C[C@@](C)(OC)[C@@H](O)[C@H](C)O2)[C@H](C)[C@@H](O[C@@H]2O[C@H](C)C[C@H](N(C)C)[C@H]2O)[C@](C)(O)C[C@@H](C)CN(C)[C@H](C)[C@@H](O)[C@]1(C)O [AZITHROMYCIN]	0.25 (≈ 0.334 µM)	16 (≈ 21.4 µM)	64 (≈ 85.4 µM)	128 (≈ 171 µM)	0.25 (≈ 0.334 µM)	2 (≈ 2.67 µM)	> 256	> 256	> 256	> 256	–
C=CCO/N=C1\[C@H](C)C[C@@](C)(OC)[C@H](O[C@@H]2O[C@H](C)C[C@H](N(C)C)[C@H]2O)[C@@H](C)[C@H](OCC#Cc2cncc(N)c2)[C@@H](C)C(=O)O[C@H](CC)[C@@]2(C)OC(=O)O[C@@H]2[C@H]1C	4 (≈ 4.99 µM)	8 (≈ 9.99 µM)	128 (≈ 160 µM)	128 (≈ 160 µM)	4 (≈ 4.99 µM)	64 (≈ 79.9 µM)	256 (≈ 320 µM)	256 (≈ 320 µM)	128 (≈ 160 µM)	256 (≈ 320 µM)	–
C=CCO/N=C1\[C@H](C)C[C@@](C)(OC)[C@H](O[C@@H]2O[C@H](C)C[C@H](N(C)C)[C@H]2O)[C@@H](C)[C@H](OCC#Cc2cncnc2)[C@@H](C)C(=O)O[C@H](CC)[C@@]2(C)OC(=O)O[C@@H]2[C@H]1C	4 (≈ 5.08 µM)	4 (≈ 5.08 µM)	64 (≈ 81.3 µM)	64 (≈ 81.3 µM)	4 (≈ 5.08 µM)	64 (≈ 81.3 µM)	128 (≈ 163 µM)	256 (≈ 325 µM)	256 (≈ 325 µM)	256 (≈ 325 µM)	–
C=CCO/N=C1\[C@H](C)C[C@@](C)(OC)[C@H](O[C@@H]2O[C@H](C)C[C@H](N(C)C)[C@H]2O)[C@@H](C)[C@H](O)[C@@H](C)C(=O)O[C@H](CC)[C@@]2(C)OC(=O)O[C@@H]2[C@H]1C	8 (≈ 11.9 µM)	16 (≈ 23.9 µM)	128 (≈ 191 µM)	128 (≈ 191 µM)	16 (≈ 23.9 µM)	128 (≈ 191 µM)	> 256	> 256	> 256	> 256	–
C=CCO/N=C1\[C@H](C)C[C@@](C)(OC)[C@H](O[C@@H]2O[C@H](C)C[C@H](N(C)C)[C@H]2O)[C@@H](C)[C@H](OCC#Cc2cncc(C#N)c2)[C@@H](C)C(=O)O[C@H](CC)[C@@]2(C)OC(=O)O[C@@H]2[C@H]1C	4 (≈ 4.93 µM)	8 (≈ 9.86 µM)	64 (≈ 78.9 µM)	128 (≈ 158 µM)	4 (≈ 4.93 µM)	64 (≈ 78.9 µM)	128 (≈ 158 µM)	128 (≈ 158 µM)	128 (≈ 158 µM)	256 (≈ 316 µM)	–
C=CCO/N=C1\[C@H](C)C[C@@](C)(OC)[C@H](O[C@@H]2O[C@H](C)C[C@H](N(C)C)[C@H]2O)[C@@H](C)[C@H](OCC#Cc2ccnc(N)c2)[C@@H](C)C(=O)O[C@H](CC)[C@@]2(C)OC(=O)O[C@@H]2[C@H]1C	4 (≈ 4.99 µM)	8 (≈ 9.99 µM)	64 (≈ 79.9 µM)	128 (≈ 160 µM)	4 (≈ 4.99 µM)	64 (≈ 79.9 µM)	256 (≈ 320 µM)	256 (≈ 320 µM)	256 (≈ 320 µM)	256 (≈ 320 µM)	–
C=CCO/N=C1\[C@H](C)C[C@@](C)(OC)[C@H](O[C@@H]2O[C@H](C)C[C@H](N(C)C)[C@H]2O)[C@@H](C)[C@H](OCC#Cc2ccc(N)nc2)[C@@H](C)C(=O)O[C@H](CC)[C@@]2(C)OC(=O)O[C@@H]2[C@H]1C	2 (≈ 2.5 µM)	4 (≈ 4.99 µM)	64 (≈ 79.9 µM)	64 (≈ 79.9 µM)	4 (≈ 4.99 µM)	32 (≈ 40 µM)	256 (≈ 320 µM)	256 (≈ 320 µM)	256 (≈ 320 µM)	256 (≈ 320 µM)	–
C=CCO/N=C1\[C@H](C)C[C@@](C)(OC)[C@H](O[C@@H]2O[C@H](C)C[C@H](N(C)C)[C@H]2O)[C@@H](C)[C@H](OCC#Cc2cccc(N)n2)[C@@H](C)C(=O)O[C@H](CC)[C@@]2(C)OC(=O)O[C@@H]2[C@H]1C	4 (≈ 4.99 µM)	4 (≈ 4.99 µM)	64 (≈ 79.9 µM)	64 (≈ 79.9 µM)	4 (≈ 4.99 µM)	64 (≈ 79.9 µM)	256 (≈ 320 µM)	256 (≈ 320 µM)	128 (≈ 160 µM)	256 (≈ 320 µM)	–
CC[C@H]1OC(=O)[C@H](C)[C@@H](OC(=O)NCC#Cc2cccnc2)[C@H](C)[C@@H](O[C@@H]2O[C@H](C)C[C@H](N(C)C)[C@H]2O)[C@](C)(OC)C[C@@H](C)/C(=N\OC)[C@H](C)[C@H]2OC(=O)O[C@@]21C	0.03 (≈ 0.0374 µM)	0.5 (≈ 0.623 µM)	–	–	–	–	–	–	–	–	MBC [11]: 0.062 µg/mL (≈ 0.0772 µM); Ratio [12]: 2; MBC [13]: 2 µg/mL (≈ 2.49 µM); Ratio [14]: 4; MIC [15]: 1 µg/mL (≈ 1.25 µM); MBC [16]: 4 µg/mL (≈ 4.98 µM); Ratio [17]: 4; MIC [18]: > 256 µg/mL; MIC [19]: 16 µg/mL (≈ 19.9 µM); MBC [20]: > 128 µg/mL; Ratio [21]: >8; MIC [22]: > 256 µg/mL
C=CCO/N=C1\[C@H](C)C[C@@](C)(OC)[C@H](O[C@@H]2O[C@H](C)C[C@H](N(C)C)[C@H]2O)[C@@H](C)[C@H](OCC#Cc2cccnc2N)[C@@H](C)C(=O)O[C@H](CC)[C@@]2(C)OC(=O)O[C@@H]2[C@H]1C	4 (≈ 4.99 µM)	8 (≈ 9.99 µM)	32 (≈ 40 µM)	64 (≈ 79.9 µM)	4 (≈ 4.99 µM)	64 (≈ 79.9 µM)	256 (≈ 320 µM)	256 (≈ 320 µM)	64 (≈ 79.9 µM)	256 (≈ 320 µM)	–
